Results gathered from unrelated publications.
Protocols differ between the studies behind these lines.
KIT A829P: Mast/stem cell growth factor receptor Kit (KIT, Homo sapiens, UniProt P10721, A829P)
KIT D816H: Mast/stem cell growth factor receptor Kit (KIT, Homo sapiens, UniProt P10721, D816H)
KIT V559D/V654A: Mast/stem cell growth factor receptor Kit (KIT, Homo sapiens, UniProt P10721, V559D/V654A)
KIT: Mast/stem cell growth factor receptor Kit (KIT, Homo sapiens, UniProt P10721)
KIT V559D: Mast/stem cell growth factor receptor Kit (KIT, Homo sapiens, UniProt P10721, V559D)
KIT autoinhibited: Mast/stem cell growth factor receptor Kit, autoinhibited (KIT, Homo sapiens, UniProt P10721)
KIT D816V: Mast/stem cell growth factor receptor Kit (KIT, Homo sapiens, UniProt P10721, D816V)
KIT T670I/V559D: Mast/stem cell growth factor receptor Kit (KIT, Homo sapiens, UniProt P10721, T670I/V559D)

Compound | target | test | conditions | remaining binding [%]
CC(=O)N1CCC(c2ccc(C(=O)NC(=N)N)cc2C(F)(F)F)CC1 | KIT A829P | cell-free assay, competition with immobilised ligand | 1 µM | 100
CN(c1nccc(-c2cnn3ncccc23)n1)C1CC1 | KIT D816H | binding | 1 µM | 83
c1cncc(-c2cccc(Nc3nccc(NC4CCCCC4)n3)c2)c1 | KIT V559D/V654A | binding, competition with immobilised ligand | 10 µM | 43
O=C(c1ccc(Nc2ncc(Cl)c(-c3cc4ccccc4s3)n2)cc1)N1CCC(N2CCCC2)CC1 | KIT | binding, competition with immobilised ligand | 1 µM | 18
COc1ccc2c(c1)O[C@@H](c1ccc(OC)c(OC)c1)C[C@H]2NC(=O)C1(c2ccc3c(c2)OC(F)(F)O3)CC1 | KIT A829P | cell-free assay, competition with immobilised ligand | 1 µM | 75
CNC(=O)[C@@H]1CC[C@@H](n2c(-c3ccc4cnccc4c3)nc3ccc(C(=O)NCc4cccc(C(N)=O)c4)cc32)C1 | KIT V559D | binding, competition with immobilised ligand | 1 µM | 100
c1cnn2ncc(-c3ccnc(N4CCC45COC5)n3)c2c1 | KIT V559D/V654A | binding | 1 µM | 100
CCN1CCN(Cc2ccc(C(=O)Nc3ccc(C)c(Oc4ccc5c(c4)CC(=O)N5)c3)cc2C(F)(F)F)CC1 | KIT V559D | binding, competition with immobilised ligand | 1 µM | 0.4
CN([C@@H]1CCc2c(CC(=O)O)c3ccccc3n2C1)S(=O)(=O)c1ccc(F)cc1 | KIT D816H | cell-free assay, competition with immobilised ligand | 1 µM | 95
O=C(Nc1c[nH]nc1C(=O)NC1CCNCC1)c1cc(F)cc(F)c1 | KIT V559D | binding, competition with immobilised ligand | 1 µM | 100
Cc1cnn2ncc(-c3ccnc(N(C)C)n3)c2c1 | KIT A829P | binding | 1 µM | 95
O=C(NCCCN1CCOCC1)c1ccc(Nc2ncc(Cl)c(-c3ccc(Cl)s3)n2)cc1 | KIT autoinhibited | binding, competition with immobilised ligand | 1 µM | 31
COc1ccnn2ncc(-c3ccnc(N(C)C)n3)c12 | KIT V559D/V654A | binding | 1 µM | 100
O=C(O)[C@H]1[C@H](Cn2nnc3ccccc3c2=O)CC[C@@H]1C(=O)c1ccc(OCCC2CCOCC2)cc1 | KIT D816V | cell-free assay, competition with immobilised ligand | 1 µM | 97
C[C@@H]1CCN(c2nccc(-c3cnn4ncccc34)n2)C1 | KIT autoinhibited | binding | 1 µM | 87
CN1CCN(c2ccc(Nc3nccc(-c4ccccc4)n3)cc2C(F)(F)F)CC1 | KIT D816V | binding | 10 µM | 6.8
CC1=C(C#N)[C@@H](c2ccc3[nH]nc(C)c3c2)C(C#N)=C(c2ccc(Cl)cc2)N1 | KIT | cell-free assay, competition with immobilised ligand | 1 µM | 95.4
N[C@@H]1CCN(c2nccc(-c3cnn4ncccc34)n2)C1 | KIT T670I/V559D | binding | 1 µM | 100
O=C(c1ccc(Nc2nccc(-c3cc4ccccc4s3)n2)cc1)N1CCC(N2CCCC2)CC1 | KIT V559D/V654A | binding, competition with immobilised ligand | 1 µM | 63
O=C(N[C@H]1CCCCC/C=C\C2C[C@@]2(C(=O)O)NC(=O)[C@@H]2C[C@@H](Oc3ccncc3)CN2C1=O)OC1CCCC1 (stereo partly drawn) | KIT V559D/V654A | binding, competition with immobilised ligand | 1 µM | 63
F[C@@H]1CCN(c2nccc(-c3cnn4ncccc34)n2)C1 | KIT V559D | binding | 1 µM | 100
C[C@@H]1CN(c2cc(-c3n[nH]c4ccc(OC5(C)CC5)cc34)ncn2)C[C@H](C)O1 | KIT V559D | cell-free assay, competition with immobilised ligand | 0.1 µM | 100
COc1cnc(Nc2cccc(S(N)(=O)=O)c2)nc1N1CCN(c2ccccc2)CC1 | KIT D816H | binding, competition with immobilised ligand | 1 µM | 66
N#Cc1ccccc1CSc1nnc2c(n1)[nH]c1ccccc12 | KIT T670I/V559D | binding, competition with immobilised ligand | 10 µM | 100
